ChEMBL document CHEMBL1165950, “Design and synthesis of new potent anticancer pyrazoles with high FLT3 kinase inhibitory selectivity” (Bioorg Med Chem, 2010)

How the values were obtained:
Format in all cases: functional
SK-MEL-2 [1] = assay: Cytotoxicity against human SK-MEL-2 cells assessed as cell growth at 100 nM after 48 hrs by sulforhodamine B assay; conditions: SK-MEL-2, 48 h, read-out: Activity
OVCAR-4 [2] = assay: Cytotoxicity against human OVCAR4 cells assessed as cell growth at 100 nM after 48 hrs by sulforhodamine B assay; conditions: OVCAR-4, 48 h, read-out: Activity
OVCAR-5 = assay: Cytotoxicity against human OVCAR5 cells assessed as cell growth at 100 nM after 48 hrs by sulforhodamine B assay; conditions: OVCAR-5, 48 h, read-out: Activity
SNB-75 = assay: Cytotoxicity against human SNB75 cells assessed as cell growth at 10 uM; conditions: read-out: Activity
Summary of the method: (§1)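 NCI-60 screen: cells grown in RPMI 1640 with 5% FBS and 2 mM L-glutamine, plated at 5000–40,000 cells/well according to doubling time, and preincubated 24 h at 37 °C, 5% CO2. The single 10 µM dose (DMSO stock) was added, then incubated 48 h. Cells were TCA-fixed and stained with 0.4% SRB, read at 515 nm, and growth % calculated against time-zero and control plates.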

U-251 = assay: Cytotoxicity against human U251 cells assessed as cell growth at 10 uM; conditions: read-out: Activity; summary of the method: as §1
NCI/ADR-RES = assay: Cytotoxicity against human NCI/ADR-RES cells assessed as cell growth at 10 uM; conditions: read-out: Activity; summary of the method: as §1
A498 = assay: Cytotoxicity against human A498 cells assessed as cell growth at 10 uM; conditions: read-out: Activity
Summary of the method: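 Single-dose NCI-60 screen at 10 µM. Cells were grown in RPMI 1640 with 5% FBS and 2 mM L-glutamine, then treated for 48 h at 37 °C. Protein was measured by SRB staining with absorbance at 515 nm. Percentage growth was recorded, and inhibition percentage was calculated as 100 minus growth percentage.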

TK-10 = assay: Cytotoxicity against human TK10 cells assessed as cell growth at 10 uM; conditions: read-out: Activity; summary of the method: as §1
PC-3 [3] = assay: Cytotoxicity against human PC3 cells assessed as cell growth at 10 uM; conditions: read-out: Activity; summary of the method: as §1
MCF7 = assay: Cytotoxicity against human MCF7 cells assessed as cell growth at 10 uM; conditions: read-out: Activity; summary of the method: as §1
A549 = assay: Cytotoxicity against human A549 cells assessed as cell growth at 0.001 uM after 48 hrs by sulforhodamine B assay; conditions: A549, 48 h, read-out: Activity
Summary of the method: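 NCI-60 five-dose screen. Cells were grown in RPMI 1640 with 5% FBS and 2 mM L-glutamine, plated at 5000–40,000 cells/well and preincubated for 24 h. Time-zero plates were TCA-fixed. DMSO-solubilized drug was added at five concentrations (10-fold or ½-log serial dilutions) for 48 h at 37 °C, 5% CO2. Cells were TCA-fixed, stained with 0.4% SRB and read at 515 nm. Percent growth used time-zero, control and test absorbances.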

KM12 = assay: Cytotoxicity against human KM12 cells assessed as cell growth at 1 uM after 48 hrs by sulforhodamine B assay; conditions: KM12, 48 h, read-out: Activity
SF-539 = assay: Cytotoxicity against human SF539 cells assessed as cell growth at 1 uM after 48 hrs by sulforhodamine B assay; conditions: SF-539, 48 h, read-out: Activity
[4] = Cytotoxicity against human RPMI8266 cells assessed as cell growth at 0.01 uM after 48 hrs by sulforhodamine B assay; conditions: read-out: Activity
HOP-62 = assay: Cytotoxicity against human HOP62 cells assessed as cell growth at 0.01 uM after 48 hrs by sulforhodamine B assay; conditions: HOP-62, 48 h, read-out: Activity
LOX IMVI = assay: Cytotoxicity against human LOXIMVI cells assessed as cell growth at 0.01 uM after 48 hrs by sulforhodamine B assay; conditions: read-out: Activity
UACC-62 [5] = assay: Cytotoxicity against human UACC62 cells assessed as cell growth at 0.001 uM after 48 hrs by sulforhodamine B assay; conditions: UACC-62, 48 h, read-out: Activity
IGROV-1 = assay: Cytotoxicity against human IGROV1 cells assessed as cell growth at 0.001 uM after 48 hrs by sulforhodamine B assay; conditions: IGROV-1, 48 h, read-out: Activity
UO-31 = assay: Cytotoxicity against human UO31 cells assessed as cell growth at 0.001 uM after 48 hrs by sulforhodamine B assay; conditions: UO-31, 48 h, read-out: Activity
PC-3 [6] = assay: Cytotoxicity against human PC3 cells assessed as cell growth at 0.001 uM after 48 hrs by sulforhodamine B assay; conditions: PC-3, 48 h, read-out: Activity
HOP-92 = assay: Growth inhibition of human HOP92 cells after 48 hrs by sulforhodamine B assay; conditions: HOP-92, 48 h
Summary of the method: (§2)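 NCI 60-cell screen, five-dose mode. Cells grown in RPMI 1640 with 5% FBS and 2 mM L-glutamine and plated at 5000-40,000 cells/well according to doubling time. After 24 h preincubation, a Tz plate was TCA-fixed. Five concentrations (10-fold or 1/2 log dilutions) were applied for 48 h at 37 °C. SRB staining read at 515 nm. IC50 taken from [(Ti-Tz)/(C-Tz)]×100 = 50.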

UACC-257 = assay: Growth inhibition of human UACC257 cells after 48 hrs by sulforhodamine B assay; conditions: UACC-257, 48 h; summary of the method: as §2
HL-60(TB) = assay: Cytotoxicity against human HL-60(TB) cells assessed as cell growth at 10 uM; conditions: read-out: Activity
Summary of the method: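 NCI 60-cell panel screen at a single concentration of 10 µM. Cells are grown in RPMI 1640 with 5% FBS and 2 mM L-glutamine and read by SRB protein staining at 515 nm. Percent growth is measured relative to time-zero and untreated controls; inhibition % is 100 minus growth %.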

UACC-62 [7] = assay: Cytotoxicity against human UACC62 cells assessed as cell growth at 1 uM after 48 hrs by sulforhodamine B assay; conditions: UACC-62, 48 h, read-out: Activity
NCI-H226 = assay: Cytotoxicity against human NCI-H226 cells assessed as cell growth at 10 uM; conditions: read-out: Activity; summary of the method: as §1
NCI-H322M = assay: Cytotoxicity against human NCI-H322M cells assessed as cell growth at 10 uM; conditions: read-out: Activity; summary of the method: as §1
MOLT-4 = assay: Cytotoxicity against human MOLT4 cells assessed as cell growth at 10 uM after 48 hrs by sulforhodamine B assay; conditions: MOLT-4, 48 h, read-out: Activity
NCI-H23 = assay: Cytotoxicity against human NCI-H23 cells assessed as cell growth at 10 uM after 48 hrs by sulforhodamine B assay; conditions: NCI-H23, 48 h, read-out: Activity
SK-MEL-2 [8] = assay: Cytotoxicity against human SK-MEL-2 cells assessed as cell growth at 10 uM after 48 hrs by sulforhodamine B assay; conditions: SK-MEL-2, 48 h, read-out: Activity
OVCAR-4 [9] = assay: Cytotoxicity against human OVCAR4 cells assessed as cell growth at 10 uM after 48 hrs by sulforhodamine B assay; conditions: OVCAR-4, 48 h, read-out: Activity
DU-145 = assay: Cytotoxicity against human DU145 cells assessed as cell growth at 10 uM after 48 hrs by sulforhodamine B assay; conditions: DU-145, 48 h, read-out: Activity
[10] = read-out: LC50 (the source's name)

COc1cc(C)cc(-c2c(-c3ccnc(-c4ccc(C(C)=O)cc4)c3)cnn2CC#N)c1
growth at 0.1 µM (SK-MEL-2 [1]): 103%
growth at 0.1 µM (OVCAR-4 [2]): 105%
growth at 0.1 µM (OVCAR-5): 89%
growth at 10 µM (SNB-75): 57.9%
growth at 10 µM (U-251): 84.7%
growth at 10 µM (NCI/ADR-RES): 60.1%
growth at 10 µM (A498): 83%
growth at 10 µM (TK-10): 72.6%
growth at 10 µM (PC-3 [3]): 77.3%
growth at 10 µM (MCF7): 21.9%
growth at 0.001 µM (A549): 95%
growth at 1 µM (KM12): 9%
growth at 1 µM (SF-539): -45%
growth at 0.01 µM [4]: 94%
growth at 0.01 µM (HOP-62): 81%
growth at 0.01 µM (LOX IMVI): 105%
growth at 0.001 µM (UACC-62 [5]): 93%
growth at 0.001 µM (IGROV-1): 107%
growth at 0.001 µM (UO-31): 88%
growth at 0.001 µM (PC-3 [6]): 101%
GI50 (HOP-92): 1.46 µM
TGI (HOP-92): 7.56 µM
CC50 (HOP-92; [10]): > 100 µM
GI50 (UACC-257): 5.24 µM
TGI (UACC-257): > 100 µM
CC50 (UACC-257; [10]): > 100 µM
growth at 10 µM (HL-60(TB)): 57%
growth at 1 µM (UACC-62 [7]): 25%
growth at 10 µM (NCI-H226): 83.7%
growth at 10 µM (NCI-H322M): 104%
growth at 10 µM (MOLT-4): 14%
growth at 10 µM (NCI-H23): 18%
growth at 10 µM (SK-MEL-2 [8]): 20%
growth at 10 µM (OVCAR-4 [9]): 30%
growth at 10 µM (DU-145): 15%
